This passage reports MIC and Drug uptake results from ChEMBL document CHEMBL1671664 (2009).

≈ marks a conversion by molar mass, not a printed value. Calls of active or inactive are those of the source. The rule behind the calls is not given here.

Test [1] deals with Salmonella typhimurium. Put plainly: Antimicrobial activity against Salmonella enterica serovar Typhimurium isolate s2878 harboring wild type ParC gene by agar dilution method. It counts as functional, Salmonella enterica subsp. enterica serovar Typhimurium. On the technique in general: Agar dilution tests growth on a series of plates holding different concentrations.
Test [2] is described as follows: Antimicrobial activity against qnrA-positive Salmonella enterica serovar Mbandaka isolate s2093 harboring ParC QRDR mutant gene by agar dilution method. It counts as functional, Salmonella enterica subsp. enterica serovar Mbandaka.
The nature of test [3]: Antimicrobial activity against Salmonella enterica serovar Corvallis isolate s2064 harboring ParC QRDR mutant gene by agar dilution method. The test is classed as functional, Salmonella enterica subsp. enterica serovar Corvallis.
For test [4], the system named is Salmonella typhimurium. Put plainly: Antimicrobial activity against Salmonella enterica serovar Typhimurium isolate SL1344 harboring wild type ParC gene by agar dilution method. The test is classed as functional, Salmonella enterica subsp. enterica serovar Typhimurium.
The nature of test [5]: Antimicrobial activity against Salmonella enterica serovar Braenderup isolate s2906 harboring ParC QRDR mutant gene by agar dilution method. The test is classed as functional, Salmonella enterica subsp. enterica serovar Braenderup.
Test [6] in a line: Antimicrobial activity against qnrS-positive Salmonella enterica serovar Montevideo isolate s2209 harboring ParC QRDR mutant gene by agar dilution method. It counts as functional, Salmonella enterica subsp. enterica serovar Montevideo.
A short description of test [7]: Antimicrobial activity against Salmonella enterica serovar Montevideo isolate s2317 harboring ParC QRDR mutant gene by agar dilution method. The test is classed as functional, Salmonella enterica subsp. enterica serovar Montevideo.
Test [8] concerns Salmonella typhimurium. Description: Antimicrobial activity against qnrS-positive Salmonella enterica serovar Typhimurium isolate s2425 harboring wild type ParC gene by agar dilution method. The test is classed as functional, Salmonella enterica subsp. enterica serovar Typhimurium.
A short description of test [9]: Antimicrobial activity against Salmonella enterica serovar Stanley isolate s2043 harboring ParC QRDR mutant gene by agar dilution method. The test is classed as functional, Salmonella enterica subsp. enterica serovar Stanley.
Test [10] has as its system Salmonella enterica subsp. enterica serovar Montevideo. Description: Drug uptake in qnrS-positive Salmonella enterica serovar Montevideo isolate s2209 harboring ParC QRDR mutant gene in presence of CCCP. The test is classed as functional. In a few lines:
(§1)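 Cell suspensions preincubated with 100 μM CCCP before substrate addition. Ciprofloxacin accumulation read by fluorescence (ex 311/em 447 nm), Hoechst 33342 by fluorescence (ex 355/[…]), at 10 min. Expressed relative to S. Typhimurium SL1344. Differences tested by Student t test (P < 0.05).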

For test [11], the system named is Salmonella enterica subsp. enterica serovar Mbandaka. Description: Drug uptake in qnrA-positive Salmonella enterica serovar Mbandaka isolate s2093 harboring ParC QRDR mutant gene in presence of CCCP. It counts as functional. In a few lines: as §1
A short description of test [12]: Antimicrobial activity against Salmonella enterica serovar Mbandaka isolate s2159 harboring ParC QRDR mutant gene by agar dilution method. The test is classed as functional, Salmonella enterica subsp. enterica serovar Mbandaka.
Test [13] can be described thus: Antimicrobial activity against qnrS-positive Salmonella enterica serovar Corvallis isolate s2017 harboring ParC QRDR mutant gene by agar dilution method. The test is classed as functional, Salmonella enterica subsp. enterica serovar Corvallis.
Test [14] in a line: Antimicrobial activity against qnrS-positive Salmonella enterica serovar Virginia isolate s2219 harboring ParC QRDR mutant gene by agar dilution method. It counts as functional, Salmonella enterica subsp. enterica serovar Virginia.
The nature of test [15]: Antimicrobial activity against qnrS-positive Salmonella enterica serovar Stanley isolate s2018 harboring ParC QRDR mutant gene by agar dilution method. The test is classed as functional, Salmonella enterica subsp. enterica serovar Stanley.
Test [16] deals with Salmonella typhimurium. Description: Antimicrobial activity against qnrS-positive Salmonella enterica serovar Typhimurium isolate s2705 harboring wild type ParC gene by agar dilution method. It counts as functional, Salmonella enterica subsp. enterica serovar Typhimurium.
The nature of test [17]: Antimicrobial activity against qnrS-positive Salmonella enterica serovar Montevideo isolate s2944 harboring ParC QRDR mutant gene by agar dilution method. It counts as functional, Salmonella enterica subsp. enterica serovar Montevideo.
Test [18] can be described thus: Antimicrobial activity against qnrS-positive Salmonella enterica serovar Corvallis isolate s2052 harboring ParC QRDR mutant gene by agar dilution method. The test is classed as functional, Salmonella enterica subsp. enterica serovar Corvallis.
The nature of test [19]: Antimicrobial activity against qnrS-positive Salmonella enterica serovar Braenderup isolate s2856 harboring ParC QRDR mutant gene by agar dilution method. It counts as functional, Salmonella enterica subsp. enterica serovar Braenderup.
Test [20] relates to Escherichia coli. Description: Antimicrobial activity against Escherichia coli DH5[alpha] transformed with Salmonella enterica serovar Virginia isolate s2219 plasmid encoded qnrS and Parc QRDR Thre57Ser mutant gene by agar dilution method. It counts as functional. In a few lines: (§2)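 E. coli DH5α transformed by electroporation with qnr-carrying plasmid DNA from donor Salmonella isolates; transformants selected on LB agar with 0.03 μg/ml ciprofloxacin, qnr confirmed by multiplex PCR. MICs to ciprofloxacin and nalidixic acid by agar dilution.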

The test system of test [21] is Escherichia coli. Put plainly: Antimicrobial activity against Escherichia coli DH5[alpha] transformed with Salmonella enterica serovar Montevideo isolate s2209 plasmid encoded qnrS and Parc QRDR Thre57Ser mutant gene by agar dilution method. The test is classed as functional. In a few lines: as §2
Test [22] concerns Escherichia coli. Put plainly: Antimicrobial activity against Escherichia coli DH5[alpha] transformed with Salmonella enterica serovar Montevideo isolate s2944 plasmid encoded qnrS and Parc QRDR Thre57Ser mutant gene by agar dilution method. The test is classed as functional. In a few lines: as §2
Test [23] deals with Escherichia coli. Description: Antimicrobial activity against Escherichia coli DH5[alpha] transformed with Salmonella enterica serovar Corvallis isolate s2017 plasmid encoded qnrS and Parc QRDR Thre57Ser mutant gene by agar dilution method. The test is classed as functional. In a few lines:
as §2

The subject of test [24] is Escherichia coli. Description: Antimicrobial activity against Escherichia coli DH5[alpha] transformed with Salmonella enterica serovar Typhimurium isolate s2425 plasmid encoded qnrS and Parc gene by agar dilution method. It counts as functional. The procedure, abridged:
as §2

Test [25] has as its system Escherichia coli. Description: Antimicrobial activity against Escherichia coli DH5[alpha] transformed with Salmonella enterica serovar Corvallis isolate s2052 plasmid encoded qnrS and Parc QRDR Thre57Ser mutant gene by agar dilution method. The test is classed as functional. The procedure, abridged:
as §2

Test [26] relates to Escherichia coli. Description: Antimicrobial activity against Escherichia coli DH5[alpha] transformed with Salmonella enterica serovar Typhimurium isolate s2705 plasmid encoded qnrS and Parc gene by agar dilution method. It counts as functional. In a few lines: as §2

As usually defined, the MIC is the least concentration at which growth counts as inhibited. Low readings indicate a more susceptible organism, high ones a less susceptible organism. Take `O=C(O)c1cn(C2CC2)c2cc(N3CCNCC3)c(F)cc2c1=O` [CIPROFLOXACIN]: the MIC was found to be 0.03 µg/mL (≈ 0.0905 µM) in the test on Salmonella typhimurium [1]; 4 µg/mL (≈ 12.1 µM) in test [2]; 0.015 µg/mL (≈ 0.0453 µM) in test [3]; 0.06 µg/mL (≈ 0.181 µM) against Salmonella typhimurium [4]; 0.015 µg/mL (≈ 0.0453 µM) in [5]; 0.5 µg/mL (≈ 1.51 µM) in [6]. The MIC in [7] was 0.015 µg/mL (≈ 0.0453 µM); with Salmonella typhimurium [8], 0.5 µg/mL (≈ 1.51 µM); in test [9], 0.015 µg/mL (≈ 0.0453 µM); in test [12], 0.008 µg/mL (≈ 0.0241 µM); in test [13] it was 0.25 µg/mL (≈ 0.754 µM); in [14] it was 0.5 µg/mL (≈ 1.51 µM). In addition, the minimum inhibitory concentration (MIC) (in [15]; with Salmonella typhimurium [16]; in test [17]; in test [18]; in test [19]) was 0.5 µg/mL (≈ 1.51 µM) throughout. Also, the Drug uptake result in test [10] and in test [11] was “inactive” in each case.
As for `C[C@H]1COc2c(N3CCN(C)CC3)c(F)cc3c(=O)c(C(=O)O)cn1c23.C[C@H]1COc2c(N3CCN(C)CC3)c(F)cc3c(=O)c(C(=O)O)cn1c23.O` [LEVOFLOXACIN], the MIC worked out at 1 µg/mL in [2]; 0.06 µg/mL in test [3]; 1 µg/mL in test [6]; 0.06 µg/mL in test [7]; 1 µg/mL in the test with Salmonella typhimurium [8]; 0.06 µg/mL in test [9]. Moreover, the MIC in test [12] came out at 0.06 µg/mL; in [13], 1 µg/mL; in test [14] it was 1 µg/mL; in [15] it was 1 µg/mL; in the test with Salmonella typhimurium [16] it was 1 µg/mL; in test [17], 1 µg/mL. Moreover, the MIC in test [18] was 0.5 µg/mL; in test [19], 1 µg/mL.
Turning to `COc1c(N2C[C@@H]3CCCN[C@@H]3C2)c(F)cc2c(=O)c(C(=O)O)cn(C3CC3)c12` [MOXIFLOXACIN], the MIC in [2] turned out to be 0.5 µg/mL (≈ 1.25 µM); in test [3], 0.06 µg/mL (≈ 0.149 µM); in test [7], 0.06 µg/mL (≈ 0.149 µM); in test [9] it was 0.06 µg/mL (≈ 0.149 µM); in test [12], 0.125 µg/mL (≈ 0.311 µM); in [18], 2 µg/mL (≈ 4.98 µM).
Consider `CCn1cc(C(=O)O)c(=O)c2ccc(C)nc21` [NALIDIXIC ACID], for which the MIC amounted to 8 µg/mL (≈ 34.4 µM) with Escherichia coli [20]; 16 µg/mL (≈ 68.9 µM) against Salmonella typhimurium [1]; 16 µg/mL (≈ 68.9 µM) in [2]; 4 µg/mL (≈ 17.2 µM) in test [3]; 4 µg/mL (≈ 17.2 µM) against Salmonella typhimurium [4]; 4 µg/mL (≈ 17.2 µM) in [5]. Besides, the MIC in test [6] came to 32 µg/mL (≈ 138 µM); against Escherichia coli [21], 8 µg/mL (≈ 34.4 µM); in test [7], 4 µg/mL (≈ 17.2 µM); in the test with Salmonella typhimurium [8], 16 µg/mL (≈ 68.9 µM); in [9] it was 4 µg/mL (≈ 17.2 µM); in test [12], 4 µg/mL (≈ 17.2 µM). For the same compound, the MIC in test [13] was 16 µg/mL (≈ 68.9 µM); against Escherichia coli [22] it was 8 µg/mL (≈ 34.4 µM); in [14], 32 µg/mL (≈ 138 µM); in [15], 16 µg/mL (≈ 68.9 µM); in the test on Salmonella typhimurium [16] it was 16 µg/mL (≈ 68.9 µM); against Escherichia coli [23], 8 µg/mL (≈ 34.4 µM). Further, the MIC against Escherichia coli [24] stood at 8 µg/mL (≈ 34.4 µM); in the test on Escherichia coli [25], 8 µg/mL (≈ 34.4 µM); against Escherichia coli [26] it was 8 µg/mL (≈ 34.4 µM); in [17], 16 µg/mL (≈ 68.9 µM); in test [18], 16 µg/mL (≈ 68.9 µM); in [19] it was 16 µg/mL (≈ 68.9 µM).
As for `CCn1cc(C(=O)O)c(=O)c2cc(F)c(N3CCNCC3)cc21` [NORFLOXACIN], the MIC in test [2] came to 16 µg/mL (≈ 50.1 µM); in test [3], 0.06 µg/mL (≈ 0.188 µM); in test [6] it was 2 µg/mL (≈ 6.26 µM); in test [7] it was 0.125 µg/mL (≈ 0.391 µM); against Salmonella typhimurium [8], 2 µg/mL (≈ 6.26 µM); in test [9], 0.125 µg/mL (≈ 0.391 µM). Besides, the MIC is 0.125 µg/mL (≈ 0.391 µM) in test [12]; 2 µg/mL (≈ 6.26 µM) in [13]; 2 µg/mL (≈ 6.26 µM) in test [14]; 2 µg/mL (≈ 6.26 µM) in test [15]; 2 µg/mL (≈ 6.26 µM) in the test on Salmonella typhimurium [16]; 2 µg/mL (≈ 6.26 µM) in test [17]. In addition, the values for the MIC in test [18] and in test [19] were 1 µg/mL (≈ 3.13 µM) and 2 µg/mL (≈ 6.26 µM), respectively.
As to `CC1COc2c(N3CCN(C)CC3)c(F)cc3c(=O)c(C(=O)O)cn1c23` (stereo unspecified) [OFLOXACIN], the MIC came out at 1 µg/mL (≈ 2.77 µM) in test [2]; 0.03 µg/mL (≈ 0.083 µM) in test [3]; 2 µg/mL (≈ 5.53 µM) in test [6]; 0.125 µg/mL (≈ 0.346 µM) in [7]; 2 µg/mL (≈ 5.53 µM) in the test with Salmonella typhimurium [8]; 0.125 µg/mL (≈ 0.346 µM) in test [9]. Moreover, the MIC in test [12] is 0.125 µg/mL (≈ 0.346 µM); in test [13], 2 µg/mL (≈ 5.53 µM); in [14], 2 µg/mL (≈ 5.53 µM); in [15], 2 µg/mL (≈ 5.53 µM); against Salmonella typhimurium [16], 2 µg/mL (≈ 5.53 µM); in test [17] it was 2 µg/mL (≈ 5.53 µM). Also, the figures for the MIC in test [18] and in test [19] were 1 µg/mL (≈ 2.77 µM) and 2 µg/mL (≈ 5.53 µM), respectively.
